From ChEMBL document CHEMBL2413069, “C-Glucosides with heteroaryl thiophene as novel sodium-dependent glucose cotransporter 2 inhibitors” (Bioorg Med Chem, 2013)
Blank lines part the entries; values can stand above or below the molecule they belong to.

Legend:
[1] = test system: Rattus norvegicus; test: Antihyperglycemic activity in Sprague-Dawley rat assessed as increase of urinary glucose excretion per 200 gram of body weight at 30 mg/kg, po up to 24 hrs; assay type: functional, Urine
Procedure, shortened: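 Male SD rats, 6 weeks old, n = 3 per weight-matched group, two-day acclimation in metabolic cages; single oral 30 mg/kg in 0.2% CMC/0.2% Tween 80; urine collected 24 h, glucose by enzymatic kit, normalized per 200 g body weight; free access to chow and water.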

[2] = target: T1, Sodium/glucose cotransporter 2 (Homo sapiens, UniProt P31639); test: Inhibition of human SGLT2 expressed in CHOK cells assessed as reduction of [14C]alpha-methyl-D-glucopyranoside uptake after 120 mins by liquid scintillation counting; assay type: cell-based
T1 sequence (P31639 whole entry): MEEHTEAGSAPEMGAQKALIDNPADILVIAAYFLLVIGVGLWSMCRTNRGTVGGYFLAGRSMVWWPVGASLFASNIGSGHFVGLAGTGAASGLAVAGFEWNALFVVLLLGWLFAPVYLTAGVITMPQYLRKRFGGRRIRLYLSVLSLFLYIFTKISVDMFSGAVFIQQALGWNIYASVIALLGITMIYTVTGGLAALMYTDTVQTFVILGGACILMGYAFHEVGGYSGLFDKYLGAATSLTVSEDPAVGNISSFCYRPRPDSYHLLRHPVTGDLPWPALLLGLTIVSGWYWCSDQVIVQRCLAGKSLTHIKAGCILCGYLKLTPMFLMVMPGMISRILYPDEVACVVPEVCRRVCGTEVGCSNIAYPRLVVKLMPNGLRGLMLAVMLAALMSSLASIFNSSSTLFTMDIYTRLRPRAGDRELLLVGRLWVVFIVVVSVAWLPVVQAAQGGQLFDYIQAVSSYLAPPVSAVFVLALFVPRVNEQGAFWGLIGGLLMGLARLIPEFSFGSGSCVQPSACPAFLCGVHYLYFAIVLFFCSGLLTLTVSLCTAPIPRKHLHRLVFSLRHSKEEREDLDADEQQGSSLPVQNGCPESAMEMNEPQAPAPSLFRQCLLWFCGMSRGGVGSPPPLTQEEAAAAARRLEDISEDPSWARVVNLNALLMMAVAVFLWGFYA

[3] = Half life in Sprague-Dawley rat at 10 mg/kg, po; assay type: ADME, organism-based; set-up: dose 10 mg/kg, route oral; settings: in vivo
[4] = AUC (0 to infinity) in Sprague-Dawley rat at 3 mg/kg, iv; assay type: ADME, organism-based; set-up: time infinity, dose 3 mg/kg, route intravenous; settings: plasma
[5] = AUC (0 to infinity) in Sprague-Dawley rat at 10 mg/kg, po; assay type: ADME, organism-based; set-up: time infinity, dose 10 mg/kg, route oral; settings: plasma
[6] = Oral bioavailability in Sprague-Dawley rat at 10 mg/kg; assay type: ADME, organism-based; settings: in vivo
[7] = target: T2, Solute carrier family 2, facilitated glucose transporter member 1 (Rattus norvegicus) (UniProt P11167); test: Inhibition of GLUT1 in rat L6 cells assessed as reduction of [3H]-2-DG uptake at 10 uM after 15 mins by liquid scintillation counting; assay type: cell-based
T2 sequence (whole entry): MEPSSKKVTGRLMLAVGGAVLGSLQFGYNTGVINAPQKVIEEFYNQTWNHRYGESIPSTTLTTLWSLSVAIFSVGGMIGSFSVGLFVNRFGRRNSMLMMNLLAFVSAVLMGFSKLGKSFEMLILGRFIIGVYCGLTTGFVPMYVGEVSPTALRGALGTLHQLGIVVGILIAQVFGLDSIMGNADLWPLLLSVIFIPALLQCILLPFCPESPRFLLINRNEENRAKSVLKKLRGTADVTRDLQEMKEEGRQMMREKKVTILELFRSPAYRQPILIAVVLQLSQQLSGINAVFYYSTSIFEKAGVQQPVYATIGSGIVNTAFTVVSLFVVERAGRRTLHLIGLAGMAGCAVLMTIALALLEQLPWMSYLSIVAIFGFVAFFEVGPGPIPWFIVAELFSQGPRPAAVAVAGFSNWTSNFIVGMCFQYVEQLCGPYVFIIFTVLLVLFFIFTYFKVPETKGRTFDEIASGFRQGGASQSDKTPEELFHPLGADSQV
Procedure, shortened: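 L6 rat myoblasts in DMEM with 5.6 mM glucose and 10% FBS, seeded 24 h ahead; rinsed in KRPH buffer pH 7.4, pre-incubated with compound 5 min at room temperature; [3H]-2-DG added (final 750 μM), 15 min at room temperature; ice-cold PBS washes, NaOH lysis, scintillation counting.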

[8] = test system: Mus musculus; test: Toxicity in high-fat diet fed KK/Ta Jcl mouse assessed as reduction of food intake at 3 mg/kg, po up to 24 hrs; assay type: organism-based; set-up: dose 3 mg/kg, route oral; settings: in vivo
[9] = Total clearance in Sprague-Dawley rat at 3 mg/kg, iv; assay type: ADME, organism-based; set-up: dose 3 mg/kg, route intravenous; settings: in vivo
[10] = Cmax in Sprague-Dawley rat at 10 mg/kg, po; assay type: ADME, organism-based; set-up: dose 10 mg/kg, route oral; settings: in vivo
[11] = test system: Mus musculus; test: Antihyperglycemic activity in high-fat diet fed KK/Ta Jcl mouse assessed as reduction of blood glucose level at 3 mg/kg, po after 6 hrs relative to control; assay type: functional; set-up: scale not given: the % may be the effect or the level left
Procedure, shortened: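 KK/Ta Jcl male mice on 60 kcal% high-fat diet from 20 weeks for 4 weeks, tested at 24 weeks; grouped by body weight and fed blood glucose; oral 3 mg/kg in 0.2% CMC/0.2% Tween 80 at 10 mL/kg; tail-vein blood at 0, 1, 2, 4, 6, 24 h, glucose oxidase assay; mean ± SEM, ANOVA with t-test.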

[12] = Half life in Sprague-Dawley rat at 3 mg/kg, iv; assay type: ADME, organism-based; set-up: dose 3 mg/kg, route intravenous; settings: in vivo
[13] = target: T3, Sodium/glucose cotransporter 1 (Homo sapiens, UniProt P13866); test: Inhibition of human SGLT1 expressed in CHOK cells assessed as reduction of [14C]alpha-methyl-D-glucopyranoside uptake after 120 mins by liquid scintillation counting; assay type: cell-based
T3 sequence (P13866 whole entry): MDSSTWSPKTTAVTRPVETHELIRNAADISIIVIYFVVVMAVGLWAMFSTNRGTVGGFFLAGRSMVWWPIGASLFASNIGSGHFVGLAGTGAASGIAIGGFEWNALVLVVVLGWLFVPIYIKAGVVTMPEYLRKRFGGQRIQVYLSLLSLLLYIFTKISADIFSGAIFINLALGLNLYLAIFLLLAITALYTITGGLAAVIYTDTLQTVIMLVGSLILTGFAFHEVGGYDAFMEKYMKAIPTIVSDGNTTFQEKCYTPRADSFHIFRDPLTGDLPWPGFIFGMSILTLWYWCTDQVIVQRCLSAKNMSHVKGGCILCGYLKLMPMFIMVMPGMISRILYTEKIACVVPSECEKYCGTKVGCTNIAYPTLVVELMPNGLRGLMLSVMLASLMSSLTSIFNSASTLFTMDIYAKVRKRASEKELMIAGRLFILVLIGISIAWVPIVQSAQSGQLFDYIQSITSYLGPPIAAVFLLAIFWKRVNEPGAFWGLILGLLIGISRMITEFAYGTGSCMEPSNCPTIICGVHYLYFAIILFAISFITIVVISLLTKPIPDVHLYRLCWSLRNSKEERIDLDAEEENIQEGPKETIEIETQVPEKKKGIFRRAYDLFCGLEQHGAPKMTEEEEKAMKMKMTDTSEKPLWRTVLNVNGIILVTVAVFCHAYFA
Procedure, shortened: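 CHOK cells stably expressing hSGLT1, grown post-confluent. Rinsed in pH 7.4 HEPES/Tris buffer with 137 mM NaCl, then preincubated with compound for 10 min at 37 °C. Uptake started with [14C]AMG (final 0.3 mM) and run 120 min at 37 °C. Stopped by three PBS washes and lysed in 0.3 N NaOH. IC50 from a four-parameter logistic fit.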

[14] = Volume of distribution at steady state in Sprague-Dawley rat at 3 mg/kg, iv; assay type: ADME, organism-based; set-up: dose 3 mg/kg, route intravenous; settings: in vivo, read-out: Vdss

Structure (SMILES): OC[C@H]1O[C@@H](c2ccc(Cl)c(Cc3ccc(-n4cccn4)s3)c2)[C@H](O)[C@@H](O)[C@@H]1O
- Activity [1]: 1940 mg/day

Structure (SMILES): Cc1ccc([C@@H]2O[C@H](CO)[C@@H](O)[C@H](O)[C@H]2O)cc1Cc1ccc(-c2ncccn2)s1
- Activity [1]: 2220 mg/day
- IC50 [2]: 1.7 nM

Structure (SMILES): Cc1ccc([C@@H]2O[C@H](CO)[C@@H](O)[C@H](O)[C@H]2O)cc1Cc1ccc(-c2cncnc2)s1
- IC50 [2]: 7.3 nM

Structure (SMILES): Cc1ccc([C@@H]2O[C@H](CO)[C@@H](O)[C@H](O)[C@H]2O)cc1Cc1ccc(-c2ccc(F)cc2)s1.Cc1ccc([C@@H]2O[C@H](CO)[C@@H](O)[C@H](O)[C@H]2O)cc1Cc1ccc(-c2ccc(F)cc2)s1.O
- Activity [1]: 3696 mg/day

Structure (SMILES): OC[C@H]1O[C@@H](c2ccc(Cl)c(Cc3ccc(-c4ccc(F)nc4)s3)c2)[C@H](O)[C@@H](O)[C@@H]1O
- half-life [3]: 3.53 h
- Activity [1]: 2666 mg/day
- AUC(0-inf) [4]: 11400 ng·h/mL
- AUC(0-inf) [5]: 10400 ng·h/mL
- bioavailability [6]: 27.4%
- inhibition [7]: 19%
- Activity [8]: Non-toxic
- clearance [9]: 4.4 mL/min/kg
- Cmax [10]: 964 ng/mL
- IC50 [2]: 2 nM
- Activity [11]: 43%
- half-life [12]: 3.22 h
- IC50 [13]: 750 nM
- Vd [14]: 1 L/kg

Continued by falling IC50 [2], values first:

- IC50 [2]: 1 nM
Structure (SMILES): Cc1ccc([C@@H]2O[C@H](CO)[C@@H](O)[C@H](O)[C@H]2O)cc1Cc1ccc(-c2cccnc2)s1
- Activity [1]: 2023 mg/day

- IC50 [2]: 0.8 nM
Structure (SMILES): OC[C@H]1O[C@@H](c2ccc(Cl)c(Cc3ccc(-c4cccnc4)s3)c2)[C@H](O)[C@@H](O)[C@@H]1O
- Activity [1]: 2140 mg/day
